B1: Osa-1-4 twister ribozyme (parent)
chain: CCGCCUAACACUGCCAAUGCCGGUCCCAAGCCCGGAUAAAAGUGGAGGGGGCGG

Variants of: B1
Experiment: self-cleavage, relative activity (ratio to wild type); higher = more cleavage; co-transcriptional
Outline: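 The 48 positions downstream of the cleavage site in a 54-nucleotide Oryza sativa twister ribozyme template were synthesised at 97 % wild-type base and 1 % of each other base. The template was transcribed in vitro at 37 °C for 2 h, with self-cleavage allowed during transcription. Reads with or without upstream sequence after deep sequencing marked cleavage status, and relative activity is fraction cleaved normalised to wild type.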
Work on CCGCCUAACACUGGCAAUGCCGGUCCCAAGCCCGGAUAAAAGUGGAAGGGGCGG [C14G G47A] yielded a self-cleavage of 0.05.
Variant CCGCCUAACACUGGCAAUGCCGGUCCCAAGCCCGGAUAAAAGUGGAUGGGGCGG [C14G G47U] has a self-cleavage of 0.04.
For CCGCCUAACACUGGCAAUGCCGGUCCCAAGCCCGGAUAAAAGUGGACGGGGCGG [C14G G47C], the self-cleavage was 0.04.
Work on CCGCCUAACACUGGCAAUGCCGGUCCCAAGCCCGGAUAAAAGUGGAGGAGGCGG [C14G G49A] yielded a self-cleavage of 0.04.
CCGCCUAACACUGGCAAUGCCGGUCCCAAGCCCGGAUAAAAGUGGAGGCGGCGG [C14G G49C] gave a self-cleavage of 0.03.
CCGCCUAACACUGGCAAUGCCGGUCCCAAGCCCGGAUAAAAGUGGAGGUGGCGG [C14G G49U] showed a self-cleavage of 0.03.
Work on CCGCCUAACACUGGCAAUGCCGGUCCCAAGCCCGGAUAAAAGCGGAGGGGGCGG [C14G U43C] yielded a self-cleavage of 0.07.
For CCGCCUAACACUGGCAAUGCCGGUCCCAAGCCCGGAUAAAAGAGGAGGGGGCGG [C14G U43A], the self-cleavage was 0.09.
In the case of CCGCCUAACACUGGCAAUGCCGGUCCCAAGCCCGGAUAAAAGGGGAGGGGGCGG [C14G U43G], the self-cleavage is reported as 0.06.
CCGCCUAACACUGUCAAUGCCGGUCCCAAGCCCGGAUAAAAGUGGAGGGGGCGG [C14U] showed a self-cleavage of 0.63.
With CCGCCUAACACUGGCAAUGCCGGUCCCAAGCCCGGAGAAAAGUGGAGGGGGCGG [C14G U37G] the self-cleavage was 0.25.
CCGCCUAACACUGGCAAUGCCGGUCCCAAGCCCGGACAAAAGUGGAGGGGGCGG [C14G U37C] gave a self-cleavage of 0.19.
Variant CCGCCUAACACUGGCAAUGCCGGUCCCAAGCCCGGAAAAAAGUGGAGGGGGCGG [C14G U37A] has a self-cleavage of 0.27.
Work on CCGCCUAACACAGGCAAUGCCGGUCCCAAGCCCGGAUAAAAGUGGAGGGGGCGG [C14G U12A] yielded a self-cleavage of 0.09.
In the case of CCGCCUAACACCGGCAAUGCCGGUCCCAAGCCCGGAUAAAAGUGGAGGGGGCGG [C14G U12C], the self-cleavage is reported as 0.09.
For CCGCCUAACACGGGCAAUGCCGGUCCCAAGCCCGGAUAAAAGUGGAGGGGGCGG [C14G U12G], the self-cleavage was 0.06.
CCGCCUAACACUGGCAAUGCCGGUCCCAAGCCCGGAUAAAAGUGGAGGGGGCAG [C14G G53A] showed a self-cleavage of 0.09.
CCGCCUAACACUGGCAAUGCCGGUCCCAAGCCCGGAUAAAAGUGGAGGGGGCUG [C14G G53U] gave a self-cleavage of 0.06.
CCGCCUAACACUGGCAAUGCCGGUCCCAAGCCCGGAUAAAAGUGGAGGGGGCCG [C14G G53C] showed a self-cleavage of 0.04.
CCGCCUAACACUGGCAAUGCCGGUCCCAAGCCCGGAUAAAAGUGGAGAGGGCGG [C14G G48A] showed a self-cleavage of 0.03.
With CCGCCUAACACUGGCAAUGCCGGUCCCAAGCCCGGAUAAAAGUGGAGCGGGCGG [C14G G48C] the self-cleavage was 0.04.
Variant CCGCCUAACACUGGCAAUGCCGGUCCCAAGCCCGGAUAAAAGUGGAGUGGGCGG [C14G G48U] has a self-cleavage of 0.03.
Work on CCGCCUAACACUGGCAAUGCCGGUCCCAAGCCCGGAUAAAAGUAGAGGGGGCGG [C14G G44A] yielded a self-cleavage of 0.23.
In the case of CCGCCUAACACUGGCAAUGCCGGUCCCAAGCCCGGAUAAAAGUCGAGGGGGCGG [C14G G44C], the self-cleavage is reported as 0.07.
CCGCCUAACACUGGCAAUGCCGGUCCCAAGCCCGGAUAAAAGUUGAGGGGGCGG [C14G G44U] gave a self-cleavage of 0.08.
With CCGCCUAACACUGGCAAUGCCGGUCCCAAGCCCGGAUAAAAGUGGAGGGCGCGG [C14G G50C] the self-cleavage was 0.08.
Variant CCGCCUAACACUGGCAAUGCCGGUCCCAAGCCCGGAUAAAAGUGGAGGGAGCGG [C14G G50A] has a self-cleavage of 0.13.
Work on CCGCCUAACACUGGCAAUGCCGGUCCCAAGCCCGGAUAAAAGUGGAGGGUGCGG [C14G G50U] yielded a self-cleavage of 0.1.
With CCGCCUAACACUGUAAAUGCCGGUCCCAAGCCCGGAUAAAAGUGGAGGGGGCGG [C14U C15A] the self-cleavage was 0.08.
Work on CCGCCUAACACUGGCAAUGCCGGCCCCAAGCCCGGAUAAAAGUGGAGGGGGCGG [C14G U24C] yielded a self-cleavage of 0.04.
CCGCCUAACACUGGCAAUGCCGGACCCAAGCCCGGAUAAAAGUGGAGGGGGCGG [C14G U24A] showed a self-cleavage of 0.04.
CCGCCUAACACUGGCAAUGCCGGGCCCAAGCCCGGAUAAAAGUGGAGGGGGCGG [C14G U24G] showed a self-cleavage of 0.02.
Variant CCGCCUAACACUGGCAAUGCCGGUCCCAAGCCCGGAUAAAAGUGGAGGGGGCGA [C14G G54A] has a self-cleavage of 0.1.
Variant CCGCCUAACACUGGCAAUGCCGGUCCCAAGCCCGGAUAAAAGUGGAGGGGGCGC [C14G G54C] has a self-cleavage of 0.06.
Work on CCGCCUAACACUGGCAAUGCCGGUCCCAAGCCCGGAUAAAAGUGGAGGGGGCGU [C14G G54U] yielded a self-cleavage of 0.3.
In the case of CCGCCUAAGACUGUCAAUGCCGGUCCCAAGCCCGGAUAAAAGUGGAGGGGGCGG [C14U C9G], the self-cleavage is reported as 0.2.
Work on CCGCCUAAAACUGUCAAUGCCGGUCCCAAGCCCGGAUAAAAGUGGAGGGGGCGG [C14U C9A] yielded a self-cleavage of 0.12.
CCGCCUAAUACUGUCAAUGCCGGUCCCAAGCCCGGAUAAAAGUGGAGGGGGCGG [C14U C9U] showed a self-cleavage of 0.41.
In the case of CCGCCUAACACUGGCAAUGCCGGUCCCAAGCCCGGAUAAAACUGGAGGGGGCGG [C14G G42C], the self-cleavage is reported as 0.06.
CCGCCUAACACUGGCAAUGCCGGUCCCAAGCCCGGAUAAAAUUGGAGGGGGCGG [C14G G42U] gave a self-cleavage of 0.02.
CCGCCUAACACUGGCAAUGCCGGUCCCAAGCCCGGAUAAAAGUGCAGGGGGCGG [C14G G45C] showed a self-cleavage of 0.03.
For CCGCCUAACACUGGCAAUGCCGGUCCCAAGCCCGGAUAAAAGUGAAGGGGGCGG [C14G G45A], the self-cleavage was 0.04.
Variant CCGCCUAACACUGGCAAUGCCGGUCCCAAGCCCGGAUAAAAGUGUAGGGGGCGG [C14G G45U] has a self-cleavage of 0.03.
CCGCCUAACACUGGCAAUGCCGGUCCCAAGCCCGGAUAAAAGUGGAGGGGACGG [C14G G51A] gave a self-cleavage of 0.08.
Variant CCGCCUAACACUGGCAAUGCCGGUCCCAAGCCCGGAUAAAAGUGGAGGGGCCGG [C14G G51C] has a self-cleavage of 0.04.
With CCGCCUAACACUGGCAAUGCCGGUCCCAAGCCCGGAUAAAAGUGGAGGGGUCGG [C14G G51U] the self-cleavage was 0.04.
With CCGCCUAACACUGGCAAAGCCGGUCCCAAGCCCGGAUAAAAGUGGAGGGGGCGG [C14G U18A] the self-cleavage was 0.16.
Work on CCGCCUAACACUGGCAAGGCCGGUCCCAAGCCCGGAUAAAAGUGGAGGGGGCGG [C14G U18G] yielded a self-cleavage of 0.27.
CCGCCUAACACUGGCAACGCCGGUCCCAAGCCCGGAUAAAAGUGGAGGGGGCGG [C14G U18C] gave a self-cleavage of 0.15.

Source: the RNAGym collection of RNA variant scans (doi:10.1002/anie.201605470)
